What was measured:
Type in all cases: functional
Semliki Forest virus [1] = test: Effect of compound on forest virus infection in mice at the dose of 200 mg/kg; tested over 12 mice
Outline: (§1)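 Female Swiss Webster mice, about 20 g, received test compound intraperitoneally in aqueous 2% sodium bicarbonate. The daily dose was split into two halves given 24 h and 18 h before lethal Semliki Forest virus inoculation. Placebo mice got 2% sodium bicarbonate alone (0.1 mL/injection). The read-outs were survivors per group and mean survival time with standard deviation.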

Semliki Forest virus [2] = test: Effect of compound on forest virus infection in mice at the dose of 100 mg/kg; tested over 12 mice; outline: as §1
Semliki Forest virus [3] = test: Effect of compound on forest virus infection in mice, Mean survival time through 21 days at 200 mg/kg dose; outline: as §1
Semliki Forest virus [4] = test: Effect of compound on forest virus infection in mice, Mean survival time through 21 days at 100 mg/kg dose; outline: as §1
Semliki Forest virus [5] = test: Effect of compound on forest virus infection in mice at the dose of 100 mg/kg; Tested over 12 mice; outline: as §1
Mus musculus [6] = test: In vivo effect of Guanosines on murine NK cell activity at E:T ratio of 50:1
Outline: (§2)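 Mice dosed ip with 150 mg/kg in 2% aqueous sodium bicarbonate, split as 75 mg/kg b.i.d. for 1 day; controls got 2% sodium bicarbonate alone; groups of two. Spleens taken after 24 h; splenocytes tested ex vivo against 51Cr-labelled YAC-1 T-cell lymphoma targets in a 4 h 51Cr release assay, in triplicate, at two effector:target ratios.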

Mus musculus [7] = test: In vivo effect of Guanosines on murine NK cell activity at E:T ratio of 100:1; outline: as §2
Semliki Forest virus [8] = test: Effect of compound on forest virus infection in mice at the dose of 200 mg/kg; Tested over 12 mice; outline: as §1
Mus musculus [9] = test: In vivo effect of Guanosines on murin NK cell activity at E:T ratio of 100:1; outline: as §2
Semliki Forest virus [10] = test: Effect of compound on forest virus infection in mice at the dose of 200 mg/kg; tested over 11 mice; outline: as §1

| SMILES | Survivors / total (Semliki Forest virus [1]) | Survivors / total (Semliki Forest virus [2]) | Mean survival time (Semliki Forest virus [3]) [days] | Mean survival time (Semliki Forest virus [4]) [days] | Survivors / total (Semliki Forest virus [5]) | Cytotoxicity (Mus musculus [6]) [%] | Cytotoxicity (Mus musculus [7]) [%] | Survivors / total (Semliki Forest virus [8]) | Cytotoxicity (Mus musculus [9]) [%] | Survivors / total (Semliki Forest virus [10]) |
| --- | --- | --- | --- | --- | --- | --- | --- | --- | --- | --- |
| Nc1nc2c(c(C(=O)O)nn2C2O[C@H](CO)[C@@H](O)[C@H]2O)c(=O)[nH]1 (stereo partly drawn) | 3 | 1 | 6.3 | 6 | – | – | – | – | – | – |
| Nc1nc2c(cnn2C2O[C@H](CO)[C@@H](O)[C@H]2O)c(=O)[nH]1 (stereo partly drawn) | – | – | > 21 | 9 | 9 | 26.9 | 41.1 | 12 | – | – |
| Nc1nc2c(c(Br)nn2C2O[C@H](CO)[C@@H](O)[C@H]2O)c(=O)[nH]1 (stereo partly drawn) | – | – | 9 | 9 | 11 | 24.4 | – | 11 | 33.2 | – |
| Cc1nn(C2O[C@H](CO)[C@@H](O)[C@H]2O)c2nc(N)[nH]c(=O)c12 (stereo partly drawn) | – | 8 | 6.4 | 8 | – | 17 | 29.7 | – | – | 6 |
| Nc1nc2c(c(N)nn2C2O[C@H](CO)[C@@H](O)[C@H]2O)c(=O)[nH]1 (stereo partly drawn) | – | – | 6.8 | 6.2 | 1 | 16.8 | 25 | 3 | – | – |
| COc1nn(C2O[C@H](CO)[C@@H](O)[C@H]2O)c2nc(N)[nH]c(=O)c12 (stereo partly drawn) | 2 | – | 8.6 | 7.8 | 2 | – | – | – | – | – |
| Nc1nc2c(c(=O)[nH]1)c(=O)[nH]n2C1O[C@H](CO)[C@@H](O)[C@H]1O (stereo partly drawn) | 0% | – | 6.9 | 7 | – | – | – | – | – | – |
| N=c1[nH]c(=O)c2c(-c3ccccc3)nn(C3O[C@H](CO)[C@@H](O)[C@H]3O)c2[nH]1 (stereo partly drawn) | 0 | 1 | 7.2 | 6 | – | – | – | – | – | – |
| Nc1nc(=O)c2sc(=O)n([C@@H]3O[C@H](CO)[C@@H](O)[C@H]3O)c2[nH]1 [ISATORIBINE] | – | – | >21 | 11.5 | 10 | – | – | 12 | – | – |

Reference: ChEMBL document CHEMBL1124872, “Guanosine analogues. Synthesis of nucleosides of certain 3-substituted 6-aminopyrazolo[3,4-d]pyrimidin-4(5H)-ones as potential immunotherapeutic agents” (1990)
